Data as given in ChEMBL document CHEMBL4513216, “Probing the Open Global Health Chemical Diversity Library for Multistage-Active Starting Points for Next-Generation Antimalarials” (ACS Infect Dis, 2020).

experiment: Toxicity liver stage against HepG2, at 10uM; assay type: cell-based; parameters: test concentration 10 uM, cell line HepG2-A16-CD81EGFP; details: human, HepG2-A16-CD81EGFP cells; read-out: INHIBITION
In short: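 Uninfected HepG2-A16-CD81EGFP cells, 3 × 10^3 per well, 1536-well, plated on prespotted compound at 10 μM final, parasite-free screening media added to match infected plates; puromycin 10 μM positive, DMSO 0.5% negative; run in parallel with 48 h PbLuc assay at 37 °C, 5% CO2; viability by CellTiter-Glo luminescence, normalized to controls.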

| SMILES | cytotoxicity at 10 µM |
| --- | --- |
| CNC(C)Cc1ccccc1Sc1ccc(O)cc1 (stereo unspecified) | 2.73% |
| Cc1ccc(C(=O)N2CC(=O)N(Cc3ccco3)CC(O)C2)cc1 (stereo unspecified) | -0.817% |
| O=C(CCc1nc2cc(Br)cnc2[nH]1)NCc1cccnc1 | -0.874% |
| CC(C)c1sc(Br)nc1C(=O)NCc1cccnc1 | 3.06% |
| CCOC(=O)CCC(=O)N1CCC(CSCc2ccco2)CC1 | -10.3% |
| O=C(Cc1ccsc1)N1CCc2ccc(=O)n(CC3CC3)c2CC1 | 6.13% |
| CN1C(=O)CC(c2ccccc2)C12CCN(C(=O)c1ccc[nH]1)CC2 (stereo unspecified) | 7.52% |
| COCCN(C)C(=O)c1nc2c(s1)CCCN2C(=O)C1CC1 | -143% |
| O=C(Cc1csc(-c2ccccc2)n1)N[C@@H](C(=O)O)c1ccccc1 | 6.56% |
| O=C(Cn1cc(C(=O)O)ccc1=O)NCc1ccc(F)c(Cl)c1 | -5.88% |
| COCC1CN(S(C)(=O)=O)Cc2ncn(CC3CC3)c21 (stereo unspecified) | 1.68% |
| CS(=O)(=O)NCc1n[nH]c2c1CCN(C(=O)c1ccsc1)C2 | 4.01% |
| CC(C)NC(=O)N1CC[C@@H]2CN(Cc3cccc(Cl)c3)S(=O)(=O)[C@@H]2CC1 | 4.71% |
| CCC1=N[C@@]2(CC[C@@H]3CN(S(=O)(=O)CC)C[C@@H]32)C(=O)N1CC(C)C | -0.0582% |
| Cc1nn(Cn2ccc(C(=O)N3CCOCC3)n2)c(C)c1Cl | -0.112% |
| CC(C)NC(=O)c1nnc2ccc(N3CCOCC3)cc2n1 | 1.86% |
| CCN(CC)Cc1nnc2sc(C(C)Oc3ccccc3)nn12 (stereo unspecified) | 8.35% |
| Cc1nn(C)c2cn(C(C)C(=O)NCc3cccnc3)nc12 (stereo unspecified) | 5.55% |
| CC(=O)NCC(=O)N1CCOCC(Cc2ccc3c(ccn3C)c2)C1 (stereo unspecified) | 1.89% |
| Cc1ncsc1C(=O)NCc1ccc(-c2n[nH]cc2C(=O)N(C)C)cc1 | 0.522% |
| CN(C)S(=O)(=O)N1CC(c2ccnc(Nc3ccccn3)n2)C1 | 8.84% |
| Cc1cccnc1C(Cc1ccsc1)NCc1cnc(N(C)C)nc1 (stereo unspecified) | 5.24% |
| CN1CCC(c2cncc(C(=O)NCc3ccc(F)cc3)n2)CC1 | -8.11% |

| SMILES | cytotoxicity at 10 µM |
| --- | --- |
| O=C(NCC1CC1)c1cc(C2CC2)nc2onc(C3CCCNC3)c12 (stereo unspecified) | 4.98% |
| Cc1cnn(CC(C)NCc2cccnc2)c1 (stereo unspecified) | -3.3% |
| CC(NCCCN1CCCC1=O)c1ccc(F)cc1N(C)C (stereo unspecified) | -2.78% |
| Cc1ccc(O)c(C(=O)NCCS(=O)(=O)Cc2ccccc2)c1 | 4.57% |
| CN1CCOC(C(=O)Nc2nnc(Cc3ccc(F)cc3)[nH]2)C1 (stereo unspecified) | -4.95% |
| Cc1ccc(C2CSCCN2C(=O)c2ccncc2)cc1 (stereo unspecified) | 2.96% |
| O=C(Nc1cccnc1)NC1(c2cccc(F)c2)CC1 | 1.41% |
| COc1ccc(NC(=O)CN2CCS(=O)(=O)CC2)cn1 | 11.8% |
| Cc1nc(C(C)(C)NCc2nnc(C(C)C)o2)sc1C | 6.35% |
| CCc1nnsc1C(=O)N1CCOC(c2nc(C(C)C)n[nH]2)C1 (stereo unspecified) | 1.23% |
| CCN(CC)C(CNC(=O)c1ccc(-n2cncn2)cc1)c1ccsc1 (stereo unspecified) | -141% |
| Cc1cc(C2CCCN(C(=O)COc3ccc(F)cc3)C2)n[nH]1 (stereo unspecified) | 3.59% |
| CCOC(C)c1nc(CNc2cccc(Cl)c2OC)cs1 (stereo unspecified) | 6.16% |
| NC(=O)CN(CC(=O)NCc1cccc(Cl)c1)C1CCCC1 | -0.979% |
| CCOCCCC(=O)N1CCN(c2cccc(OC)c2)C(C)C1 (stereo unspecified) | 0.0272% |
| CN(Cc1noc(C(C)(C)C)n1)Cc1ccccc1N1CCCC1 | -1.78% |
| COc1ccc2c(c1)CN(CC(=O)NC1CCCC1)CC2 | -1.77% |
| O=C(NCCCNC(=O)c1ccc(F)cc1F)c1cccc(O)c1 | 2.9% |
| Cc1cc(C(=O)Nc2cccn(Cc3ccc(F)cc3)c2=O)on1 | 5.38% |
| COCCn1cc(NCc2cccc3cn[nH]c23)cn1 | -3.31% |
| O=C(Cc1csc(N2CCNC2=O)n1)NC1(c2ccccc2)CCC1 | -135% |
| Cc1sc2nc(SC(C)c3nc(C(C)C)no3)nc(N)c2c1C (stereo unspecified) | -2.4% |
| CS(=O)(=O)c1nccn1Cc1ccc(Cl)cc1 | -10.4% |

| SMILES | cytotoxicity at 10 µM |
| --- | --- |
| N#Cc1ccc(S(=O)(=O)N2CC(CC(=O)O)c3ccccc32)cc1 (stereo unspecified) | 0.513% |
| CCc1nc(CN2CCCCC2C(N)=O)cs1 (stereo unspecified) | -7.96% |
| CN(CCC(F)(F)F)Cc1nc2ccccc2c(=O)[nH]1 | -5.61% |
| c1ccc2nc(N3CCCC(Cn4cncn4)C3)cnc2c1 (stereo unspecified) | 5.46% |
| Cn1c(CNc2c(F)cccc2-n2cccn2)cc(=O)n(C)c1=O | -7.79% |
| Cc1cccc(CCC(=O)N2CCOCC2c2c(C)n[nH]c2C)c1 (stereo unspecified) | -13.3% |
| CCN1CC(C(=O)NCc2ccnc(-n3ccnc3C)c2)CC1=O (stereo unspecified) | -25.5% |
| CC(=O)N1CCCC1c1nnc2n1CCCCC2 (stereo unspecified) | 4.31% |
| O=C(C1CCOCC1)N1CCc2ncc(CN3CCCCC3)n2CC1 | -78.4% |
| Cn1cc(N2CCC3(CCCN(Cc4ccoc4)C3)C2=O)cn1 (stereo unspecified) | -77% |
| COc1c(C)cc(S(=O)(=O)NCC2CNCCOC2)cc1C (stereo unspecified) | -3.53% |
| CCCn1nccc1C(=O)N1CCN(C(=O)C2CC2)[C@@H]2CS(=O)(=O)C[C@@H]21 | 4.05% |
| CCN(CCn1cccn1)Cc1nc(-c2cccc(C)c2)oc1C | 0.0489% |
| Cn1nccc1C(=O)N1CCN(C(=O)C2CCC2)[C@@H]2CS(=O)(=O)C[C@@H]21 | 4.86% |
| Cc1noc([C@@H]2CCCN2C(=O)C2CCN(CC(N)=O)CC2)n1 | 3.96% |
| Cc1nc(C(C)NCc2cc(O)c3cccc(F)c3n2)cs1 (stereo unspecified) | 8.33% |
| CCc1cc(N(C)Cc2ccno2)n2nc(C)c(C)c2n1 | 1.35% |
| N#Cc1c(N)nc2c(c1-c1c[nH]nc1C1CCCCC1)CC(N)CC2 (stereo unspecified) | -3.06% |
| Cc1ccc(N2CCC(C(O)Cc3ccccc3)CC2)nn1 (stereo unspecified) | -3.43% |
| COCc1noc(Cn2ncn3cccc3c2=O)n1 | -5.56% |
| CC1CN(Cc2ccccc2Cn2cccn2)CCN1C (stereo unspecified) | -132% |
| COc1ccc(-c2ccccc2CCN)c(OC)c1 | 8.95% |
| O=C(O)c1coc(COc2cccc3cnccc23)n1 | -110% |

| SMILES | cytotoxicity at 10 µM |
| --- | --- |
| CN(CCn1cnc(-c2ccccc2)c1-c1ncc[nH]1)S(C)(=O)=O | 1.87% |
| Cc1csc2c(=O)n(CCN3CCC(c4ccccc4)CC3)cnc12 | 1.2% |
| CC1(C)CN(CC(=O)NCc2ccccc2F)C[C@]1(C)O | -1.84% |
| CC1(C)CC(N2CCN(C3CCCC3)C(CCO)C2)CC(C)(C)C1 (stereo unspecified) | -7.19% |
| Cc1cc(N2CCN(C(=O)c3cnn(C(C)C)c3)CC2)nc(N)n1 | -2.82% |
| CSCc1noc(CN(C)C(C)c2nc(C)sc2C)n1 (stereo unspecified) | 8.2% |
| CNC(=O)C1CCN(Cc2nc(-c3ccc(SC)cc3)oc2C)C1 (stereo unspecified) | -0.465% |
| COc1ccc(C(C(=O)O)N2CCC(O)(c3cccnc3)CC2)cc1Cl (stereo unspecified) | 4.57% |
| CC(C)=CCn1ncc(N2CCCCC2)cc1=O | -9.48% |
| CCCS(=O)(=O)N1CCN(c2cc(-n3ccnc3)nc(C)n2)CC1 | -1.89% |
| CC(=O)Nc1ccc(-c2ccccc2CCN)cc1 | 3.61% |
| Cc1[nH]ccc1C(=O)N1CCN(C)C2(CCC(=O)N(C)CC2)C1 (stereo unspecified) | 5.95% |
| Cc1cc(CC(=O)N2CCN(CC3CC3)[C@@H]3CS(=O)(=O)C[C@@H]32)ccc1F | 5.17% |
| CC(C)C1CN(c2ncc(F)cn2)CCC(=O)N1Cc1ccc(F)cc1 (stereo unspecified) | 16.9% |
| COCC1CCN(C(=O)c2cccc(S(=O)(=O)NCC3(C)COC3)c2)C1 (stereo unspecified) | 3.82% |
| COc1ccc(OC)c(CNCc2ccnc(N3CCOCC3)c2)c1 | 1.27% |
| Cc1ncsc1C(=O)N(Cc1ccccn1)C1CC1 | -11.2% |
| Cc1ccc2oc(C(=O)N3CCCC(n4nc(C)nc4C)C3)cc2n1 (stereo unspecified) | -7.39% |
| C=C(C)CN(CC)C(=O)CN(C)C1CCc2ccccc21 (stereo unspecified) | -11.6% |
| Cc1nn(C)c(C)c1C1CCCN1C(=O)c1cnc2onc(C)c2c1 (stereo unspecified) | -8.48% |
| FC(F)(F)Cn1ccnc1CNCC1CCCN1c1cccnn1 (stereo unspecified) | -26.6% |
| O=C(NCCN1CCCCC1)c1ccn(-c2ccc(F)cc2)n1 | -8.05% |
| Cc1nc(C)n(C2CCCN(C(=O)c3ccn(C(C)C)n3)C2)n1 (stereo unspecified) | -22.6% |

| SMILES | cytotoxicity at 10 µM |
| --- | --- |
| Cc1cnn(CC2CN(Cc3cccc(OCC(N)=O)c3)CCO2)c1 (stereo unspecified) | -7.18% |
| Cc1cc(CN2CCN(C(=O)NCc3nc(C)cs3)CC2)on1 | -5.01% |
| CC(C)(O)CN1CCN(C(=O)c2cc(Cl)cc3cccnc23)CC1 | -7.93% |
| COc1ccc(F)cc1CN1CCCC(c2cc(C(N)=O)[nH]n2)C1 (stereo unspecified) | 0.313% |
| CCN1CCCC(CNC(=O)C2(c3cccc(Cl)c3)CC2)C1 (stereo unspecified) | -2.77% |
| COCCOc1ccccc1CNCc1c(C)nn(C)c1N(C)C | -5.65% |
| O=C(c1cc(F)ccc1F)C1CCN(C(=O)c2ccc(=O)[nH]n2)CC1 | 3.42% |
| CC(C)COC(C)C(=O)NCc1ccc(OC(C)C)nc1 (stereo unspecified) | 2.12% |
| Cc1nc(CN2CCCC(N(C)Cc3cscn3)C2)no1 (stereo unspecified) | 16.8% |
| CN1CCCC(c2ccc(N3CCOCC3)cn2)C1 (stereo unspecified) | -6.47% |
| CNCc1ccc([C@@H]2CN(C(C)=O)C[C@H]2C(N)=O)cc1 | 5.32% |
| CC(=O)N1CCN(Cc2cccs2)CC2(CC(=O)N(C)C2)C1 (stereo unspecified) | 1.7% |
| CN(C)C(=O)N1CCC[C@]2(C(=O)N(C)C)CN(c3ccccn3)C[C@@H]2C1 | 7.13% |
| CNCCc1nc2cc(F)ccc2[nH]1 | 22% |
| CC(C)NC(=O)CC1CC2(CCN(CC3CC3)CC2)Oc2ccccc21 (stereo unspecified) | -2.42% |
| c1ccc(CN2CCc3nnc(CN4CCCCC4)n3CC2)nc1 | 3.73% |
| CCc1ccc(CN2C[C@@H](c3nc(C)no3)C[C@H]3OCC[C@H]32)o1 | -75.8% |
| Cn1ccc(CN2CCOCC23CCNCC3)n1 | 6.77% |
| C=c1occc1=C1NC(c2cccc(CN3CCOCC3)c2)=NO1 | -5.92% |
